In ChEMBL document CHEMBL3259518, “Semisynthesis, ex vivo evaluation, and SAR studies of coumarin derivatives as potential antiasthmatic drugs” (Eur J Med Chem, 2014):

How the values were obtained:
Assay type in all cases: functional
[1] = Antiasthamic activity in Wistar rat tracheal ring assessed as reversal of carbachol-induced contraction; settings: Trachea
Outline: (§1)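 Tracheas from male Wistar rats (250–300 g) were cleaned and cut into 4–5 mm rings of 2–3 cartilages each. Tension was recorded with force transducers. After equilibration, rings were contracted with 1 µM carbachol and washed every 40 min for 2 h. Cumulative concentration–response curves followed carbachol contraction, with relaxation taken from tone before vs after addition. Theophylline (1.67–550 µM) was the positive control. Six animals per group; EC50 and Emax came from nonlinear curve fitting.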

[2] = Antiasthamic activity in Wistar rat tracheal ring assessed as reversal of carbachol-induced contraction at 0.1 to 500 uM relative to control; settings: Trachea; outline: as §1
[3] = test system: Trachea; test: Potency index, ratio of theophylline EC50 to compound EC50 for antiasthamic activity in Wistar rat tracheal ring assessed as reversal of carbachol-induced contraction

Compound	EC50 [1] [µM]	Emax [2] [%]	Ratio EC50 [3]
Cc1cc(=O)oc2cc(OC(=O)c3ccccc3)ccc12		34	
O=C(Oc1ccc2ccc(=O)oc2c1)c1ccccc1		26	
CCOC(=O)COc1ccc2ccc(=O)oc2c1		31	
CCOc1cc2ccc(=O)oc2cc1OCC	42	100	4
O=C(Oc1cc2ccc(=O)oc2cc1OC(=O)c1ccccc1)c1ccccc1		12	
CCOC(=O)COc1cc2ccc(=O)oc2cc1OCC(=O)OCC		33	
CCCOc1ccc2c(C)cc(=O)oc2c1	267	100	
CC(=O)Oc1ccc2ccc(=O)oc2c1 [7-ACETOXYCOUMARIN]		16	
CCCOc1ccc2ccc(=O)oc2c1 [7-PROPOXYCOUMARIN]	133	100	
O=c1ccc2cc(O)c(O)cc2o1 [ESCULETIN]		47.9	
CCOc1ccc2ccc(=O)oc2c1 [ETHOXYCOUMARIN]	245	100	
COc1ccc2ccc(=O)oc2c1 [HERNIARIN]	244	100	
COc1cc2ccc(=O)oc2cc1OC [SCOPARONE]	80	100	
Cn1c(=O)c2nc[nH]c2n(C)c1=O [THEOPHYLLINE]	144	100	
O=c1ccc2ccc(O)cc2o1 [UMBELLIFERONE]	449	67	

The next lines start with results.

EC50 [1] [µM]	Compound	Emax [2] [%]	Ratio EC50 [3]
360	CC(=O)Oc1ccc2c(C)cc(=O)oc2c1	62	
200	CCOC(=O)COc1ccc2c(C)cc(=O)oc2c1	70	
80	CCOc1ccc2c(C)cc(=O)oc2c1	100	
89	CCCOc1cc2ccc(=O)oc2cc1OCCC	100	
231	CC(=O)Oc1cc2ccc(=O)oc2cc1OC(C)=O	77	
230	COc1ccc2c(C)cc(=O)oc2c1 [HYMECROMONE METHYL ETHER]	100	
260	Cc1cc(=O)oc2cc(O)ccc12 [HYMECROMONE]	90	
